# In the EternaBench riboswitch data:
# Test system: MS2 coat protein
# Assay: apparent Kd, MS2 coat protein; higher = weaker binding; RNA-MaP array; FMN 200 µM where present
# Summary of the method: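 On Illumina sequencing-chip clusters, designs were transcribed by stalled E. coli RNA polymerase and titrated with SNAP-549-labelled MS2 coat protein (0.7 or 1.5 nM, doubling to 3 µM), without and then with constant ligand, in 100 mM Tris-HCl pH 7.5, 80 mM KCl, 4 mM MgCl2, BSA, DTT, yeast tRNA and Tween-20. Apparent Kd is the median of filtered per-cluster curve fits to green signal normalised to red-channel RNA signal and control-cluster median Fmax.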
# [1] = designed as: OFF switch for flavin mononucleotide, no ligand
# [2] = ligand present: flavin mononucleotide, designed as: OFF switch for flavin mononucleotide
# [3] = designed as: ON switch for flavin mononucleotide, no ligand
# [4] = ligand present: flavin mononucleotide, designed as: ON switch for flavin mononucleotide
Sequence,apparent Kd [1],apparent Kd [2],apparent Kd [3],apparent Kd [4]
CUAACACAUGAGGAUCACCCAUGUUAGGAUAUUAGUACUAUUUACCACAUAAUGGCACUGAGAAGGAGCGGGUA,29.3 nM,31.3 nM,–,–
GAGAUGUCAGGAUAUGUGUAAAGAAUAAAACAAAUAACAACACAGAAGGGACAUGAGGAUCACCCAUGUUACUC,24.9 nM,54.6 nM,–,–
UGGUACAUCGGAGGAUAUCAUGUGAUAACAUGAGGAUCACCCAUGUCGAUGGAGACAUCGGAGAUUGAGAAGGCCGAUGUACCU,–,–,801 nM,84.2 nM
CGAGCUGCUGUGAGGAUAUACCUAUGGGUGCGUGGGUAGAAGGCACAUGAGGAUCACCCAUGUCCUGCAGCUCG,255 nM,344 nM,–,–
GGGAAGUUAGGAUAUGCUGCUCGUCACUUGCGUGAUGAGUAGCAGAAGGAACAUGAGGAUCACCCAUGUAAAGA,34.3 nM,37.5 nM,–,–
UUAUUGGUAGUGAGGAUAUCGGUUUGAUAGAUAUUCGAGAAGGCACAUGAGGAUCACCCAUGUAAGAUUGGGAA,201 nM,196 nM,–,–
AGACUGAAGCAAGGAUAUUGUAAAGUUAUCGUACAAGAAGGUGCUGUUUAUGUCUCUUUACAUGAGGAUCACCCAUGUUUUUAA,–,–,22.6 nM,24.2 nM
ACCAUUUACUAAUUAUCUAUACAUGAGGAUCACCCAUGUUAAGAGGAUAUCAUCGUGAAACACGAUGAGAAGGCUUAGCAUUCG,54.5 nM,187 nM,–,–
CUGGUGUGAGGAUAUCAAAGACCUCGGUAAAGAACCGAGGAUGAGAAGGCACAUGAGGAUCACCCAUGUAACAA,23.3 nM,32.9 nM,–,–
UGUCGGAGCAGAGGAUAUUACAUGAGGAUCACCCAUGUAUGAACCAAUAGCUGGAAACAGCAAUGUAAGAAGGCUGCUCCGUCA,11.9 nM,167 nM,–,–
AAAUUUAACGAAGGAUAUGCUGACAUGAGGAUCACCCAUGUGUGCCUUGUGUUGCUGAAACGGGAGCAGAAGGUCGUAUACAUA,694 nM,1180 nM,–,–
CUAUGAGCGAUAGGAUAUACUGAGAUUGAGUGGGUAGAAGGAUCGAUAGUGUAGAAGACAUGAGGAUCACCCAUGUUACGGGCC,–,–,188 nM,186 nM
UUAGGCGACCAGAAGGGUGACAUGAGGAUCACCCAUGUAGAUGUGUUCCCGCUUGGGAGCCGUCCACAGGAUAUGGUUGGUUAG,–,–,35.7 nM,16.8 nM
GUAGCAUACCGAGGAUAUUCAUACCGGAAACGGACAUGAGGAUCACCCAUGUGGCGAAAGCCUUUGGAGAAGGCGGAAUGCUAC,–,–,13.2 nM,11.7 nM
UUGGACGUCGUAGGAUAUUUAGGAUAUUCCUACAUGAGGAUCACCCAUGUUGACAUGGAAGAAGGACAGAAGGACGAUGUCCAU,–,–,24.1 nM,8.23 nM
AGGAAGUGAGGAUAUGCUGCUCGUCACUUGCGUGAUGAGUAGCAGAAGGCACAUGAGGAUCACCCAUGUAAAGA,40.2 nM,55.1 nM,–,–
CCUAGUUGGUAAGGAUAUCCUACACUGUUCUGACCCGUGCAAGCUACAUGAGGAUCACCCAUGUAGGAGAAGGUGCGUCAACGC,9.11 nM,9.13 nM,–,–
GUGCCUUGGGAGAAGGUUAUUAGCAAAGCUAUUAAAGGAUAUUCAUACCGGAAACGGACAUGAGGAUCACCCAUGUGGCACAAA,–,–,1630 nM,122 nM
AUGAGGGAAGUAGGAUAUGAUCAAGACAUGAGGAUCACCCAUGUAAUGAGGGUGUGUGUCUUUGUUCAGAAGGACUUGUGUCAA,46.4 nM,52.6 nM,–,–
AUAGCUCCCUAGAAGGGCCAACGACAAUUGCAUCACGUAGUUGGCGUAGGUAGGAUAUGGGACAUGAGGAUCACCCAUGUGUAG,–,–,27 nM,16.1 nM
AUGACUUAUGUAGGAUAUGCAUAGAGUUGCUAUGCAGAAGGACAUGAGGAUCACCCAUGUAUGUAUACCUUACAAAACUAGCAU,9.07 nM,54 nM,–,–
GCCAGGAUGUAAGGAUAUGCUGAGGAUAACUCAGCAGAAGGUACAUGAGGAUCACCCAUGUAAUCCUAAUAAUAAUAACCUGGC,11.5 nM,17.4 nM,–,–
UGAUAGGACAGAGGAUAUACGUAUAAUUCCUUCAACAUGAGGAUCACCCAUGUAGAAGGCUGUCCUAUCUAAGUCGGAAACGAC,4.81 nM,5.33 nM,–,–
GCACGGCAUGUAGGAUAUCGAGCUCCGGGAGCUCGAGAAGGACAUGAGGAUCACCCAUGUGCUCACAGUGAGUGAGCGCUGUGC,23.9 nM,93.5 nM,–,–

Sequence,apparent Kd [1],apparent Kd [2],apparent Kd [3],apparent Kd [4]
GUAGAGUCAGGAUAUACGAGAUCGAAAGAUCAGUAAUCCUCACAUGAGGAUCACCCAUGUAGAAGGGACUCUAC,23.4 nM,344 nM,–,–
AAAGGACAUGAGGAUCACCCAUGUGAGGAUAUGCUCUACGAACGAAUACACAUGAGAAGCAGAAGGCACAUAAG,151 nM,247 nM,–,–
GUAGCAUACCAAGGAUAUUUAGGACUUUGAUAGACAUGAGGAUCACCCAUGUGGCGUUAGUCACGGGAGAAGGUGGUAUGCUAC,–,–,63.5 nM,16.9 nM
UCCACUGCUGAGAAGGGAUACGUUUGGGUCGCAUCAGGAUAUCGAUACAGUGCAGCAUGAGGACAUGAGGAUCACCCAUGUGUG,–,–,140 nM,29.5 nM
AAAACAUGAGGAUCACCCAUGUAAAGAUCGGUUGAUGAAAGUGAGGAUAUACAAAAUUUUAUGGAGUAGAAGGCACUGGGUUGA,–,–,67.4 nM,47.7 nM
GUACCUUAUGAGAAGGCGAUCAUAAAACGUGAUCGAGGAUAUCAUGAAAACAUGAGGAUCACCCAUGUAUGGGUAUUAUGGUAC,–,–,36 nM,19.3 nM
UGUCGGAGCAGAGGAUAUUACAUGAGGAUCACCCAUGUAUGAACCAAUAUCUGGAAACAGCAAUGUAAGAAGGCUGCUCCGACA,7.16 nM,47.3 nM,–,–
GUAGAGUCAGGAUAUACGAAUAGAUCGAAAGAUCAAUCCAUACAUGAGGAUCACCCAUGUAGAAGGGACUCUAC,19.3 nM,22.7 nM,–,–
UUAAUUAUACAAGGAUAUCUAUUGUUAUUUCGACUUACAUGAGGAUCACCCAUGUUAAUAUAUUUAGAGAAGGUGUAUUUUCAG,–,–,86.8 nM,36.5 nM
GGAUCCUUCACAGGAUAUGCUGGACUUUGUCCAGCAGAAGGGUGAACAUGAGGAUCACCCAUGUAUUGGAUCCAUAUAUUUAAU,–,–,897 nM,56.1 nM
AGCAGACGAGGAUAUAGAUUUGUUGACAUGAGGAUCACCCAUGUGAUCGAUCUAUUAUAUUUAGAAGGUGUCUGCU,12.9 nM,13.5 nM,–,–
UGAAAUCAUGUAGGAUAUGCAUGGCGAAGCUACGCAGAAGGACAUGAGGAUCACCCAUGUUAUAGCUACCCAGUUAGGUGGCAA,145 nM,157 nM,–,–
AAUGGGCAGCAGAAGGCAUGUCAACGGACAUGAGGAUCACCCAUGUAGUAUAGCCGAAAGGCACAUGAGGAUAUGCUGCCCUAA,–,–,19.4 nM,5.14 nM
GAUAGGACAGAGAAGGACAUAGCUAGAGAUACUAGCAUAUGAACCUUCACAUGAGGAUCACCCAUGUAGGAUAUCUGUCCUAUC,3.51 nM,3.96 nM,–,–
GUCAGCUCGUGAGGAUAUACAACACUGCUUCGGCAGUGUAUUAAGAUCACAUGAGGAUCACCCAUGUAGAAGGCACCAGCUGAU,16.3 nM,215 nM,–,–
CUGAUGUUAGGAUAUCAGGCUGCGCGCGAAGGCGGACGGCAUGAGAAGGAACAUGAGGAUCACCCAUGUGACGA,32.6 nM,103 nM,–,–
AAUAUAAGAGCUGGUAAUCUCAAAACAUGAGGAUCACCCAUGUAGGAUAUCAGCACGAUAAGUGCUGAGAAGGACAUCCAGCUC,14.3 nM,16.7 nM,–,–
AACAGCUCGUCAGGAUAUAUUAUAAUAAUACGGCAGUUUGUACAUGAGGAUCACCCAUGUUGUAUGUAGAAGGGACGAGCUGAA,9.86 nM,8.91 nM,–,–
AGAAACUACGAGAAGGACAUGUGGAAAACCGCAAACAUGAGGAUCACCCAUGUAGGAUAUCGUAGUUUCAGGAUCGUGAGAUCA,772 nM,148 nM,–,–
GCGAUGAUCGAGAAGGCCACUACAUGAGGAUCACCCAUGUCGUGGUGUAUUGGAGGAUAUCGAUUGGCGCCUUAUGAGGACAUG,5.49 nM,8.22 nM,–,–
GGUUCACGAGGAUAUCGAUUUUAGUACAUGAGGAUCACCCAUGUUGUCCAGGUUUCGAUUCGAGAAGGCGUGAACC,22.8 nM,22.5 nM,–,–
AGUCAGAGCAGAGGAUAUAUACAUGAGGAUCACCCAUGUGACUGACUAUGCUAGAAAUAGUAUGUAUAGAAGGCUGCUCUGACA,188 nM,466 nM,–,–
AAAAUGUGUACAUGAGGAUCACCCAUGUAUCGACUCCAAAGCAAGGAUAUGAUCAUGGGAAUUGGUCAGAAGGUGCAGGGUCUG,–,–,205 nM,25.8 nM
UAUUUAAGAGGAUAUACAUGAGGAUCACCCAUGUGUGUCAAUACGCGUGAUUUUUCAUGUAGAAGGCUUGGGUA,233 nM,129 nM,–,–
